Source: the EternaBench riboswitch data

Test system: MS2 coat protein
Experiment: apparent Kd, MS2 coat protein; higher = weaker binding; RNA-MaP array; FMN 200 µM where present
In short: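 Designs were transcribed by stalled E. coli RNA polymerase on Illumina sequencing-chip clusters. They were titrated with SNAP-549-labelled MS2 coat protein from 0.7 or 1.5 nM, doubling to 3 µM, in 100 mM Tris-HCl pH 7.5, 80 mM KCl, 4 mM MgCl2, BSA, DTT, yeast tRNA and Tween-20, without and then with constant ligand. The apparent Kd is the median of filtered per-cluster fits after normalisation of green signal to red-channel RNA signal and control-cluster median Fmax.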

[1] = designed as: ON switch for flavin mononucleotide, no ligand
[2] = ligand present: flavin mononucleotide, designed as: ON switch for flavin mononucleotide
[3] = designed as: OFF switch for flavin mononucleotide, no ligand
[4] = ligand present: flavin mononucleotide, designed as: OFF switch for flavin mononucleotide

| Sequence | apparent Kd [1] [nM] | apparent Kd [2] [nM] | apparent Kd [3] [nM] | apparent Kd [4] [nM] |
| --- | --- | --- | --- | --- |
| GCGCUUAAACAGAAGGCCAAAUACAUGAGGAUCACCCAUGUCGAAUCAUGGAGGAUAUGUUAUUAAUUACACGCAGAUGAGCGC | 124 | 10.7 |  |  |
| GGUACUCAAAGAGUACCAAUACGAACAUGAGGAUCACCCAUGUAGGAUAUGCUACUCAAAGAGUAGCAGAAGGACAUGUGAAAU |  |  | 71.5 | 380 |
| GCACUGGAUGUAGGAUAUCAGGACGAUAAGUCCUGAGAAGGACAUGAGGAUCACCCAUGUGAUAAUUCCAGUGCAAAUAAUAUA |  |  | 14.3 | 31 |
| CCGCUCGAAGGAUAUACAAUCCUCAGACUCUUCGACCAAAGACAUGAGGAUCACCCAUGUAGAAGGUCGGCGGA |  |  | 13.3 | 25.9 |
| CCUCUACAUGAGGAUCACCCAUGUGAGGAUAUAUGCCCAUUACGCCAAGAGCGUGAUGAUAGAAGGCACAGGGU |  |  | 22 | 72.7 |
| UUAUAUAAGGUGUAGCUAGACAUGCAAGAAGGGUGAAGAACAUGAGGAUCACCCAUGUAGACGGUACAGGAUAUUGAUUGACGA | 340 | 166 |  |  |
| ACUUUAUUUGAGAAGGUGAAGUGGAAACAUGAGGAUCACCCAUGUAUUAGGAAGCCUAAUUUUAUCAAGGAUAUCAAAUAAAGA | 7.93 | 8.04 |  |  |
| UGUCGGAGCAGAGGAUAUUACAUGAGGAUCACCCAUGUAGGAACCAAUAGCUGGAAACAGCAAUGUAAGAAGGCUGCUCCGACA |  |  | 19.6 | 267 |
| ACGUCGAGCCAGAAGGCAACAUGAGGAUCACCCAUGUAGUCCGGCUCGUGUUGAGGAUAUGGCACCCACGCGGAAGGCGCAGGU |  |  | 5.54 | 7.19 |
| AACUCAGCAGGAUAUACAUACAAAUCCAUCAUGCCGUUUGAACAUGAGGAUCACCCAUGUAGAAGGGCUCACAC |  |  | 28.7 | 51.5 |
| AUCAGCUCGUCAGGAUAUACGCCACUGCGUCAGCAGUGUGGUAAGAUCACAUGAGGAUCACCCAUGUAGAAGGGACGAGCUGAU |  |  | 10.9 | 147 |
| GUGCUUGUCGGAGGAUAUGGUUACAUGAGGAUCACCCAUGUUAUGCUUGGUUACUUGUUUAGUUUCCAGAAGGUCGAUUGGUUG |  |  | 69.6 | 132 |
| GUGCCAUAUGAGAAGGCGAUCAUGAAACAUGAUCGAGGAUAUCAUGAAAACAUGAGGAUCACCCAUGUAUGGGUAUUAAGGUAC | 64.3 | 28.9 |  |  |
| CGAACCCGAGGAUAUCGUAAACCCGACAUGAGGAUCACCCAUGUCAUCCUCACGGCGCCACGAGAAGGCGGUGUUU |  |  | 56.5 | 160 |
| UGAAACUACGAGAAGGACAUGUGGUCCUUCAGUUACAUGAGGAUCACCCAUGUAGGAUAUCGUAGUUUCAGGAUCGUGAGAUCU |  |  | 38.5 | 12.7 |
| GAGAAGUCAGGAUAUGCUGCUCGUCACUUGCGUGAUGAGUAGCAGAAGGGACAUGAGGAUCACCCAUGUAAAGU |  |  | 51.7 | 74.8 |
| GUAUAGGACAGAGGAUAUACGUGCUAGAGAUACUAGCAAAAUUUCCUCACAUGAGGAUCACCCAUGUAGAAGGCUGUCCUAUCG |  |  | 17.1 | 498 |
| AUGCUUUAUGUAGGAUAUGCAUACGGUACGUAUGCAGAAGGACAUGAGGAUCACCCAUGUAAAUUAUUAUUACAUAUCAUACAU |  |  |  | 44 |
| UUAAAUCAUGUAGGAUAUGCAUGGCGAAGCUACGCAGAAGGACAUGAGGAUCACCCAUGUGCUAGCUACCGGAUACGGUGGCAA |  |  | 60.7 | 264 |
| CAUGCCUGCACAGGAUAUCAUACAUGAGGAUCACCCAUGUCUAACAACACAUGAGAAGGGUGCAUGCCUGGGCGAAGUUUUGUG | 24.3 | 6.22 |  |  |
| GUUGCACAAAUUAACAUGAGGAUCACCCAUGUCAAAAGACAUGAGGAUAUGGAUCUGAAGAAGAUCCAGAAGGCAUAGUGCUAA | 370 | 23.7 |  |  |

| Sequence | apparent Kd [1] [nM] | apparent Kd [2] [nM] | apparent Kd [3] [nM] | apparent Kd [4] [nM] |
| --- | --- | --- | --- | --- |
| GGAUAGGACAGAGGAUAUACCGAUAGGAUCUACUAUCGAACAAUUCUCACAUGAGGAUCACCCAUGUAGAAGGCUGUCCUAUCG |  |  | 16.6 | 29.4 |
| AGUUGGCGAGGAUAUACAUGAGGAUCACCCAUGUGAGAGAUACUAGUGAGGUCGAUUAGUAGAAGGCGCUGACA |  |  | 31.1 | 439 |
| AAAGAGCGAGGAUAUACAUGAGGAUCACCCAUGUAAAGAUGCAUGGUCUGAACGUCUGGUAGAAGGCGUAUGAA |  |  | 135 | 120 |
| GGUGGACAUGAGGAUCACCCAUGUGAGGAUAUCGGCUGGCUAGCGGCGGAUGGCUUCUCGAGAAGGCGCAUAGU |  |  | 80.2 | 67.5 |
| GGAUGACAAAGUCAUCCAAUACGAACAUGAGGAUCACCCAUGUAGGAUAUGCAACUCAAAGAGUUGCAGAAGGACAUGUGUCUU |  |  | 28.9 | 128 |
| AAAAAGUGAGGAUAUACAUGAGGAUCACCCAUGUGAAAGUCGAAAAAAAAGACAAGAAGUAGAAGGCACAAAAA |  |  | 30.4 | 34.9 |
| UUAUGAGCGAUAGGAUAUACUGAGAUUGAAUGGGUAGAAGGAUCGAUCGUGUAGAAGACAUGAGGAUCACCCAUGUUACGGGCC | 97 | 218 |  |  |
| GGGCCCGGAGGAUAUACAAUCCCGGGUUGAAAGGCCCGGGUACAUGAGGAUCACCCAUGUAGAAGGUUGGGCCC |  |  | 14.2 | 17.3 |
| GUCAGCUCGUGAGGAUAUACAACACUGCUUCGGCAGUGUAUUAAGAUCACAUGAGGAUCACCCAUGUAGAAGGCACGAGCUGAA |  |  | 13.7 | 245 |
| AACAUGGUACAGAAGGGCAAUUUAUUUAAUUAUUAUUUAGAACAGCAUUGCAGGAUAUGUUUAACAUGAGGAUCACCCAUGUAC | 70.4 | 13.8 |  |  |
| GAUAGGACAGAGAAGGACGUAGCUAGAGAUACUAGCAUAAAGUCCUCAACAUGAGGAUCACCCAUGUAGGAUAUCUGUCCUAUC |  |  | 6.39 | 7.13 |
| UGAAUCAAUACAGGAUAUGGUGACGCACAUGAGGAUCACCCAUGUCCGCAGCGUGCUCAGCACGCCCAGAAGGGUAUUGAUCCG |  | 84.8 |  |  |
| CUUUUGUGAGGAUAUCAGUAGUAAAAAAAUAAAAUUACUUCUGAGAAGGCACAUGAGGAUCACCCAUGUUCCUC |  |  | 39.5 | 333 |
| GUGCUGGAGCUUUGCUUUAGUCGUACAUGAGGAUCACCCAUGUAGGAUAUGGUAGGCUUUGCUUACUAGAAGGAUAGAGUGGUC |  |  | 40.3 | 26.8 |
| GCUGCAAAGUAAGGAUAUGCCUAGGAAACCUAGGCAGAAGGUACAUGAGGAUCACCCAUGUUAACCCAAAGGGAAUAAAGCAGC |  |  | 15.8 | 25.3 |
| UGCGCCAGAGGAUAUCGGGCUCGCAACAUGAGGAUCACCCAUGUAGUAUGGUCUUAUUUUCGAGAAGGCUGUCGUU |  |  | 20.9 | 17.4 |
| AUAUGAUAGAUAGGAUAUACUGUGGUUGAAUGUGUAGAAGGAUCGAUAGGGAAAUGUACAUGAGGAUCACCCAUGUUGUGGAUU | 48.4 | 39.9 |  |  |
| AUUAUUUACAUAGGAUAUUGUUACAUGAGGAUCACCCAUGUUAUUUGGGAAUUAGGAAUAUUUUACAAGAAGGAUGUUGUUACA | 87.4 | 67 |  |  |
| ACAAAGCAUGUAGGAUAUCCAUUGCGUCGCGAUGGAGAAGGACAACACACAUGAGGAUCACCCAUGUGAUCACCCAUGUCAUGU |  |  | 866 | 1210 |
| GAACCUAAGUCAGGAUAUGUCUAAGAAAACUGACAUGAGGAUCACCCAUGUGAAUGUAAAGCAUGGCAGAAGGGAUAUGGGUGG | 171 | 315 |  |  |
| UUCGCUAAGGUGUAGCGAGACUUGCAAGAAGGGUGAAGAACAUGAGGAUCACCCAUGUAAGCCUUACAGGAUAUUGCUUGACGA | 106 | 36.4 |  |  |
